Data taken from ChEMBL document CHEMBL3259681, “Structure-activity relationship refinement and further assessment of 4-phenylquinazoline-2-carboxamide translocator protein ligands as antiproliferative agents in human glioblastoma tumors” (J Med Chem, 2014).
Active and inactive are the calls of the source. The calls are words filed in the database; no cut-off is given here.

Experiments:
Translocator protein = Translocator protein (Rattus norvegicus, UniProt P16257); assay: Displacement of [3H]PK11195 from TSPO in rat kidney mitochondrial membranes; assay type: cell membranes
Sequence of Translocator protein (P16257 whole entry, looked up): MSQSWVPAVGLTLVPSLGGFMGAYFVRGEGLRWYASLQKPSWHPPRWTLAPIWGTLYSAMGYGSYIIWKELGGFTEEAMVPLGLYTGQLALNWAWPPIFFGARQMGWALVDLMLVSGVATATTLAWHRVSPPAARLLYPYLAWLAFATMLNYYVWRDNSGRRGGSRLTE

[1] = biological target: Translocator protein (Rattus norvegicus) (UniProt P16257); assay: Displacement of [3H]PK11195 from TSPO in rat kidney mitochondrial membranes at 1 uM; assay type: cell membranes
Sequence of Translocator protein (Rattus norvegicus) (P16257 whole entry, looked up): as above
Procedure, shortened: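 Competition binding against 0.6 nM [³H]PK11195 in crude rat kidney mitochondrial membranes, 50 mM Tris–HCl pH 7.4. Six compound concentrations spanning 0.05 nM–20 μM, each in triplicate. IC50 from displacement curves, converted to Ki by Cheng–Prusoff. Percent inhibition taken at 1 μM. Values are mean ± SEM of three determinations.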

Homo sapiens [2] = organism: Homo sapiens; assay: Binding affinity to Central-type benzodiazepine receptor (unknown origin)
[3] = biological target: Platelet-derived growth factor receptor beta (Homo sapiens) (UniProt P09619); assay: Inhibition of human PDGFRbeta kinase at 10 uM
[4] = biological target: Protein kinase C beta type (Homo sapiens) (UniProt P05771); assay: Inhibition of human PKCbeta2 at 1 uM
Sequence of Protein kinase C beta type (Homo sapiens) (P05771 2-671 limits assumed): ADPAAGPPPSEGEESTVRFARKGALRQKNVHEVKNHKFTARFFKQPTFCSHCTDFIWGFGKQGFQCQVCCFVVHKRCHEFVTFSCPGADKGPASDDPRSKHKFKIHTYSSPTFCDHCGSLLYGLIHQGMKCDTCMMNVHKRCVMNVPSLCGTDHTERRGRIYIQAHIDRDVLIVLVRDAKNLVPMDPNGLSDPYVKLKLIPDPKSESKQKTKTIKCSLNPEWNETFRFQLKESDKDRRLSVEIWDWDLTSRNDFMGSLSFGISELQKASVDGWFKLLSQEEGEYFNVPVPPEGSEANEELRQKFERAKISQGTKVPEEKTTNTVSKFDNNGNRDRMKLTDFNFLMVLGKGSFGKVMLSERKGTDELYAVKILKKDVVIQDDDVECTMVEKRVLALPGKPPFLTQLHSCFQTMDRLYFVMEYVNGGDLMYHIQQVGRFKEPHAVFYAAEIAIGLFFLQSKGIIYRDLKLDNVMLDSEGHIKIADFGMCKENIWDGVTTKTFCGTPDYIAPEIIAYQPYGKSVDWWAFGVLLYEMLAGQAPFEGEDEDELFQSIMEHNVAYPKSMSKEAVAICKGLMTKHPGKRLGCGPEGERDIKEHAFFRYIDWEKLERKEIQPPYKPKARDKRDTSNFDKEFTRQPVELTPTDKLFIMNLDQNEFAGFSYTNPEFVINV

Homo sapiens [5] = organism: Homo sapiens; assay: Agonist activity at GPCR in human U-343 MGa cell membrane assessed as increase in basal [35S]GTPgamma binding at 100 uM; assay type: functional, cell membranes
[6] = biological target: Mast/stem cell growth factor receptor Kit (Homo sapiens) (UniProt P10721); assay: Inhibition of human c-kit kinase at 1 uM
Sequence of Mast/stem cell growth factor receptor Kit (Homo sapiens) (P10721 whole entry): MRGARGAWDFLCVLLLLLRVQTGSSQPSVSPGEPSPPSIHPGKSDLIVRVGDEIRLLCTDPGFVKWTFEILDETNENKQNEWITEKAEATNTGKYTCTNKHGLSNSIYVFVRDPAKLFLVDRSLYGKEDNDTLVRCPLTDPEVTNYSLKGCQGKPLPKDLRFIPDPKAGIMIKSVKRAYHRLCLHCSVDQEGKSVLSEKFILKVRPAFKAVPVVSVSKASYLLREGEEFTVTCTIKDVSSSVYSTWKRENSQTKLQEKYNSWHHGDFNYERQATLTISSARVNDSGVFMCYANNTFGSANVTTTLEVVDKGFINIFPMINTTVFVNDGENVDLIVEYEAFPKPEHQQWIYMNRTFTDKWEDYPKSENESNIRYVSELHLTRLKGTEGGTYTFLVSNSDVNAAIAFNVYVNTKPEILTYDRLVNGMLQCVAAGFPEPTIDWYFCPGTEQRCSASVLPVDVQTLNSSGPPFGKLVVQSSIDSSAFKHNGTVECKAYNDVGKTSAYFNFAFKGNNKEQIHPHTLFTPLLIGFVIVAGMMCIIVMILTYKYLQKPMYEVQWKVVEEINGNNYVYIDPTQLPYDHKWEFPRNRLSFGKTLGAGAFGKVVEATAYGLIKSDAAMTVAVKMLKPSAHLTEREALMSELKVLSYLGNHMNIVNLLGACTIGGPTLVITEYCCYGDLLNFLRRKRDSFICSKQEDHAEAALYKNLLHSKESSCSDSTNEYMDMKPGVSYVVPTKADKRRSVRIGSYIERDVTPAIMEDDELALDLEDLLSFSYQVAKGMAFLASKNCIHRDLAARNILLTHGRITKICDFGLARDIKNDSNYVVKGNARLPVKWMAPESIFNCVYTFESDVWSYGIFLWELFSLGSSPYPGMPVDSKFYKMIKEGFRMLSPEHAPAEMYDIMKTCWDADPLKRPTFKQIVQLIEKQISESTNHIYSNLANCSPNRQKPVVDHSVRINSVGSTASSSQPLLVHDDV

[7] = biological target: Vascular endothelial growth factor receptor 1 (Homo sapiens) (UniProt P17948); assay: Inhibition of human FLT-1 kinase at 10 uM
[8] = biological target: Platelet-derived growth factor receptor alpha (Homo sapiens) (UniProt P16234); assay: Inhibition of human PDGFRalpha kinase at 1 uM
Sequence of Platelet-derived growth factor receptor alpha (Homo sapiens) (P16234 whole entry): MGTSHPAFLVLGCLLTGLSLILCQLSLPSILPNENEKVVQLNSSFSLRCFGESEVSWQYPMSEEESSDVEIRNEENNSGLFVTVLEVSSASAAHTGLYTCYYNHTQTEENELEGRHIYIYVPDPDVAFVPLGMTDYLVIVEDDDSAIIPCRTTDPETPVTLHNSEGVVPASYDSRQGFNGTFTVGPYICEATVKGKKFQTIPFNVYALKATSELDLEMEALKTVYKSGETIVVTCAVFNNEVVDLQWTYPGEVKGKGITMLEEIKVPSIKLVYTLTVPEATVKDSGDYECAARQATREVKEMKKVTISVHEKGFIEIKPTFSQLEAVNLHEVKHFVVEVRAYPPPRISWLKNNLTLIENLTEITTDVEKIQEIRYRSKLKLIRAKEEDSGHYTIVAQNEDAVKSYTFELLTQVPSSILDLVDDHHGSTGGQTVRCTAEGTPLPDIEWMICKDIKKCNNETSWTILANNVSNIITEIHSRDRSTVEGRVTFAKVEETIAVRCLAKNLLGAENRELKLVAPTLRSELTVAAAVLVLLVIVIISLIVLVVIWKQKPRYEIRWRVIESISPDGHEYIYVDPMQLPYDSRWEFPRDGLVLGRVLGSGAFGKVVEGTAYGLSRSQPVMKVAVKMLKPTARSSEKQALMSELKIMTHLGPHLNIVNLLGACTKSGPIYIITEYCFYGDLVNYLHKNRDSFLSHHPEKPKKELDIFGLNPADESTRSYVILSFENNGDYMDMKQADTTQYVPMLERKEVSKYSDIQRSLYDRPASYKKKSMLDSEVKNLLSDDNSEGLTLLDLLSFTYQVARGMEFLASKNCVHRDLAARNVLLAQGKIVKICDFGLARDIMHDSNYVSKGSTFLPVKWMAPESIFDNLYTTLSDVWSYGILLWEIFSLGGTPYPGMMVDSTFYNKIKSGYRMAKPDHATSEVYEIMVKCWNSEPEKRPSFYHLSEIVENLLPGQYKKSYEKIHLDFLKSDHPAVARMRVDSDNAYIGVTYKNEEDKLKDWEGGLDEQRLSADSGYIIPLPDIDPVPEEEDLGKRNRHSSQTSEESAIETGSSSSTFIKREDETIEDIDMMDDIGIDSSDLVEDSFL

[9] = biological target: Vascular endothelial growth factor receptor 2 (Homo sapiens) (UniProt P35968); assay: Inhibition of human KDR kinase at 10 uM
Homo sapiens [10] = organism: Homo sapiens; assay: (§1) Cytotoxicity against human U-343 MGa cells assessed as inhibition of cell survival after 24 hrs by colorimetric viability MTS assay; assay type: functional, cell-based
Procedure, shortened: (§2)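 U343 cells were seeded ~4.5 × 10³/well, grown 24 h, then treated 24 h with 10 nM–100 μM compound; vehicle (DMSO or EtOH) was ≤1%. Viability by MTS conversion relative to control (100%). IC50 was taken as the concentration giving half-maximal survival inhibition. Duplicates, ≥3 experiments, mean ± SEM.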

[11] = as §1; assay type: functional, cell-based; procedure, shortened: as §2
[12] = biological target: Vascular endothelial growth factor receptor 2 (Homo sapiens) (UniProt P35968); assay: Inhibition of human KDR kinase at 1 uM
[13] = biological target: Proto-oncogene tyrosine-protein kinase receptor Ret (Homo sapiens) (UniProt P07949); assay: Inhibition of human Ret kinase at 10 uM
Sequence of Proto-oncogene tyrosine-protein kinase receptor Ret (Homo sapiens) (P07949 whole entry): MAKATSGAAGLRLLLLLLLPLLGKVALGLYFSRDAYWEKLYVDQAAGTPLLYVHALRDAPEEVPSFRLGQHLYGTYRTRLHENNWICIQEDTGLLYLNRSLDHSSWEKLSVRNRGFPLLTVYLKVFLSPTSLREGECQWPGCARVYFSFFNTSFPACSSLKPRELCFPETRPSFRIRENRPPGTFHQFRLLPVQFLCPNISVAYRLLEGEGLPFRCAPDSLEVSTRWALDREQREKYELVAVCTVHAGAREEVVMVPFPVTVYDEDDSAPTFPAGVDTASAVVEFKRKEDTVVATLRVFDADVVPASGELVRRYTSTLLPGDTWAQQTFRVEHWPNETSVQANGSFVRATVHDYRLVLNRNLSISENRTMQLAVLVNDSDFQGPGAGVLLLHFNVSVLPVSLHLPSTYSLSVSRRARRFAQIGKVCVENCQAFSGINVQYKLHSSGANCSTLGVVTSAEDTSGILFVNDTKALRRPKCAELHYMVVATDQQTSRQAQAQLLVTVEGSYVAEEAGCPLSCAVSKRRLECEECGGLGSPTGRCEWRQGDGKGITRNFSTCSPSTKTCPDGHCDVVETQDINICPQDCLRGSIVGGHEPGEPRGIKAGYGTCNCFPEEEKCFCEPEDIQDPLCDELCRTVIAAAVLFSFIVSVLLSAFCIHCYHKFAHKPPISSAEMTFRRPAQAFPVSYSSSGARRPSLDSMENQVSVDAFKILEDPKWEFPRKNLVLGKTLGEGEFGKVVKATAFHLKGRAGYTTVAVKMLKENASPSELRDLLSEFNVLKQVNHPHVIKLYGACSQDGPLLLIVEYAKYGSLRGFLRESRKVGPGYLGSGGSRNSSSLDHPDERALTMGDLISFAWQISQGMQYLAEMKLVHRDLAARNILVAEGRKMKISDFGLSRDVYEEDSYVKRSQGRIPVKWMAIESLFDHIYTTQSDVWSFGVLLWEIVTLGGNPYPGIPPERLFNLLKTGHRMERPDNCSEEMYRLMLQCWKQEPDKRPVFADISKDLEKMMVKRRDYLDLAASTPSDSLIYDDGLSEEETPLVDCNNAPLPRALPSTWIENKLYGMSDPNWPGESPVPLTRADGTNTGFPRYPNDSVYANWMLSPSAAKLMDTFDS

[14] = biological target: Platelet-derived growth factor receptor beta (Homo sapiens) (UniProt P09619); assay: Inhibition of human PDGFRbeta kinase at 1 uM
[15] = biological target: Mast/stem cell growth factor receptor Kit (Homo sapiens) (UniProt P10721); assay: Inhibition of human c-kit kinase at 10 uM
Homo sapiens [16] = organism: Homo sapiens; assay: Agonist activity at GPCR in human U-343 MGa cell membrane assessed as increase in basal [35S]GTPgamma binding at 0.1 nM; assay type: functional, cell membranes
[17] = biological target: Protein kinase C beta type (Homo sapiens) (UniProt P05771); assay: Inhibition of human PKCbeta1 at 1 uM
[18] = biological target: Epidermal growth factor receptor (Homo sapiens) (UniProt P00533); assay: Inhibition of human EGFR kinase at 10 uM
[19] = biological target: Tyrosine-protein kinase ABL1 (Homo sapiens) (UniProt P00519); assay: Inhibition of human Abl kinase at 10 uM
[20] = biological target: Receptor tyrosine-protein kinase erbB-2 (Homo sapiens) (UniProt P04626); assay: Inhibition of human HER2/ErbB2 kinase at 10 uM
[21] = biological target: Receptor-type tyrosine-protein kinase FLT3 (Homo sapiens) (UniProt P36888); assay: Inhibition of human FLT-3 kinase at 10 uM
Sequence of Receptor-type tyrosine-protein kinase FLT3 (Homo sapiens) (P36888 whole entry): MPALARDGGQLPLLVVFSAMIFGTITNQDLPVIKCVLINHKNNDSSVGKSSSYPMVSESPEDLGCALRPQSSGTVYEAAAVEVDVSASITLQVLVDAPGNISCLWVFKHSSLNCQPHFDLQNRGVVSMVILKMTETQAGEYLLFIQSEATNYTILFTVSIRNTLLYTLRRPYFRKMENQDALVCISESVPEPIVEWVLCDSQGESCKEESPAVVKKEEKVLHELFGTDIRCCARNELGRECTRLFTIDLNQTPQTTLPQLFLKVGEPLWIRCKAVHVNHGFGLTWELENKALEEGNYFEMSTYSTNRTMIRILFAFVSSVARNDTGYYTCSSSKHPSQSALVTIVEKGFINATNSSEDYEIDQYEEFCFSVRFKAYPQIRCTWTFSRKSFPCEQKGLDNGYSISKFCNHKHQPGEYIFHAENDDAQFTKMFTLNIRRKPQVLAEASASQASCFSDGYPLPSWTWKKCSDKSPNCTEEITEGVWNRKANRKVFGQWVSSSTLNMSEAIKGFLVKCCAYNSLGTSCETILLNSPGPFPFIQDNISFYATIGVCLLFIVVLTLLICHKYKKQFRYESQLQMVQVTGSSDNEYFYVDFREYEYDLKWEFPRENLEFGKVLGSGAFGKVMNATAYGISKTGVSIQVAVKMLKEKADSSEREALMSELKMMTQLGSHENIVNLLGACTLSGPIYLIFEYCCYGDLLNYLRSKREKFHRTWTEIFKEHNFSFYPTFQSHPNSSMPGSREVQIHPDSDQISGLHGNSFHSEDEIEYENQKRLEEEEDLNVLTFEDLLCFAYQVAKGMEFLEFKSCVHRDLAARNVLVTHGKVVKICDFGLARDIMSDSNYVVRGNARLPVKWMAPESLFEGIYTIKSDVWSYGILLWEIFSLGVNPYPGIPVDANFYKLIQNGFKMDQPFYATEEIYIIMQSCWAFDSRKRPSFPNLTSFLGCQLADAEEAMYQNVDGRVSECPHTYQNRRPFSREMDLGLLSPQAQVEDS

[22] = biological target: Vascular endothelial growth factor receptor 1 (Homo sapiens) (UniProt P17948); assay: Inhibition of human FLT-1 kinase at 1 uM
[23] = biological target: Protein kinase C beta type (Homo sapiens) (UniProt P05771); assay: Inhibition of human PKCbeta2 at 10 uM
[24] = biological target: Receptor-type tyrosine-protein kinase FLT3 (Homo sapiens) (UniProt P36888); assay: Inhibition of human FLT-3 kinase at 1 uM
[25] = biological target: Receptor tyrosine-protein kinase erbB-2 (Homo sapiens) (UniProt P04626); assay: Inhibition of human HER2/ErbB2 kinase at 1 uM
[26] = biological target: Serine/threonine-protein kinase mTOR (Homo sapiens) (UniProt P42345); assay: Inhibition of human mTOR kinase at 10 uM
[27] = biological target: Epidermal growth factor receptor (Homo sapiens) (UniProt P00533); assay: Inhibition of human EGFR kinase at 1 uM
[28] = biological target: Tyrosine-protein kinase ABL1 (Homo sapiens) (UniProt P00519); assay: Inhibition of human Abl kinase at 1 uM
[29] = biological target: Platelet-derived growth factor receptor alpha (Homo sapiens) (UniProt P16234); assay: Inhibition of human PDGFRalpha kinase at 10 uM
[30] = biological target: Proto-oncogene tyrosine-protein kinase receptor Ret (Homo sapiens) (UniProt P07949); assay: Inhibition of human Ret kinase at 1 uM
[31] = biological target: Protein kinase C beta type (Homo sapiens) (UniProt P05771); assay: Inhibition of human PKCbeta1 at 10 uM
Homo sapiens [32] = organism: Homo sapiens; assay: Induction of mitochondrial membrane depolarization in human U-343 MGa cells at 10 uM after 5 hrs by cell fluo-analyzer relative to control; assay type: functional, cell-based
Procedure, shortened: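 U343 cells were seeded ~60 × 10³/well, grown 24 h, then treated 5 h with 10 μM compound; CCCP 3 μM for 15 min served as depolarized control. Floating and adherent cells were pooled and stained with MitoPotential dye for 20 min at rt, then 7-AAD for 5 min. Percent live, depolarized and dead cells was read on a Muse cytometer.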

[33] = biological target: Serine/threonine-protein kinase mTOR (Homo sapiens) (UniProt P42345); assay: Inhibition of human mTOR kinase at 1 uM
Homo sapiens [34] = organism: Homo sapiens; assay: Cytotoxicity against human U-343 MGa cells assessed as decrease in cell viability at 50 uM after 24 hrs by colorimetric viability MTS assay; assay type: functional, cell-based
Procedure, shortened: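 U343 cells in MEM with 10% FBS were seeded ~4.5 × 10³/well and grown 24 h. They were then exposed 24 h to 50 μM compound in complete medium; DMSO or EtOH vehicle was ≤1%. Viable cells were read by MTS colorimetric conversion as percent of vehicle control. Measurements in duplicate; mean ± SEM of three determinations.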

[35] = Cytotoxicity against human U-343 MGa cells assessed as inhibition of cell survival at 100 uM after 24 hrs by colorimetric viability MTS assay; assay type: functional; procedure, shortened: as §2
Homo sapiens [36] = organism: Homo sapiens; assay: Induction of mitochondrial membrane depolarization in human U-343 MGa cells at 3 uM for 15 mins by cell fluo-analyzer relative to control; assay type: functional, cell-based
Procedure, shortened: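 U343 cells were grown at 37 °C and 5% CO₂ in EMEM with 10% FBS, seeded at ~60 × 10³ cells/well and grown 24 h. They were then exposed to the uncoupler as a depolarized positive control. Floating and adherent cells were pooled and stained with MitoPotential dye (20 min, rt), then with 7-AAD (5 min). The Muse cytometer gave % live, depolarized and dead cells.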

CCN(Cc1ccccc1)C(=O)c1nc(-c2ccc(Cl)cc2)c2ccccc2n1
Ki (Translocator protein): 0.762 nM

CCN(Cc1ccccc1)C(=O)c1nc(-c2ccc(C)cc2)c2ccccc2n1
Ki (Translocator protein): 1.49 nM

CCN(Cc1ccccc1)C(=O)c1nc(-c2ccccc2)c2ccccc2n1
Ki (Translocator protein): 1.13 nM

CN(Cc1ccccc1)C(=O)c1nc(-c2ccc(Cl)cc2)c2ccccc2n1
Ki (Translocator protein): 6.12 nM

CCN(Cc1ccccc1)C(=O)c1nc(-c2ccc(F)cc2)c2ccccc2n1
Ki (Translocator protein): 1.68 nM

CCN(Cc1ccc(OC)cc1)C(=O)c1nc(-c2ccccc2)c2ccccc2n1
Ki (Translocator protein): 2.77 nM

CCN(Cc1ccc(C(=O)O)cc1)C(=O)c1nc(-c2ccccc2)c2ccccc2n1
Ki (Translocator protein): 719 nM

CCN(Cc1ccccc1)C(=O)c1nc(-c2ccccc2)c2cc(Cl)ccc2n1
Ki (Translocator protein): 24.3 nM

O=C(NCc1ccccc1)c1nc(-c2ccccc2Cl)c2ccccc2n1
inhibition [1]: 16%

CCCCCCN(CCCCCC)C(=O)c1nc(-c2ccccc2)c2cc(Cl)ccc2n1
Activity (Homo sapiens [2]): inactive

CCN(Cc1ccccc1)C(=O)c1nc(-c2ccccc2Cl)c2ccccc2n1
Ki (Translocator protein): 0.235 nM

CCC(C)N(C)C(=O)c1nc(-c2ccccc2)c2cc(Cl)ccc2n1 (stereo not given)
Activity (Homo sapiens [2]): inactive

CCCCN(CCCC)C(=O)c1nc(-c2ccccc2)c2ccccc2n1
Activity (Homo sapiens [2]): inactive

O=C(NCc1ccccc1)c1nc(-c2ccccc2)c2ccccc2n1
inhibition [1]: 41%

CN(Cc1ccccc1)C(=O)c1cc2ccccc2c(-c2ccccc2Cl)n1
Ki (Translocator protein): 0.442 nM

CCN(Cc1ccc(O)cc1)C(=O)c1nc(-c2ccccc2)c2ccccc2n1
Ki (Translocator protein): 8.76 nM

CCC(C)N(C)C(=O)c1nc(-c2ccccc2)c2ccccc2n1 (stereo not given)
Activity (Homo sapiens [2]): inactive

CCCCCCN(CCCCCC)C(=O)c1nc(-c2ccccc2Cl)c2ccccc2n1
Activity (Homo sapiens [2]): inactive

CCCCCCN(CCCCCC)C(=O)c1nc(-c2ccc(Cl)cc2)c2ccccc2n1
Activity (Homo sapiens [2]): inactive

CCN(Cc1ccc(C)cc1)C(=O)c1nc(-c2ccccc2Cl)c2ccccc2n1
inhibition [3]: inactive
inhibition [4]: inactive
Activity (Homo sapiens [5]): inactive
inhibition [6]: inactive
inhibition [7]: inactive
inhibition [8]: inactive
inhibition [9]: inactive
inhibition (Homo sapiens [10]): Dose-dependent effect
IC50 [11]: 15100 nM
inhibition [12]: inactive
inhibition [13]: inactive
inhibition [14]: inactive
Ki (Translocator protein): 0.489 nM
inhibition [15]: inactive
Activity (Homo sapiens [16]): inactive
inhibition [17]: inactive
inhibition [18]: inactive
inhibition [19]: inactive
inhibition [20]: inactive
inhibition [21]: inactive
inhibition [22]: inactive
inhibition [23]: inactive
inhibition [24]: inactive
inhibition [25]: inactive
inhibition [26]: inactive
inhibition [27]: inactive
inhibition [28]: inactive
inhibition [29]: inactive
inhibition [30]: inactive
inhibition [31]: inactive
Activity (Homo sapiens [32]): Active
inhibition [33]: inactive
inhibition (Homo sapiens [34]): Active

CCC(C)N(C)C(=O)c1nc(-c2ccccc2Cl)c2ccccc2n1 (stereo not given)
Activity (Homo sapiens [2]): inactive

CN(Cc1ccccc1)C(=O)c1nc(-c2ccccc2F)c2ccccc2n1
Ki (Translocator protein): 1.11 nM

CN(Cc1ccccc1)C(=O)c1nc(-c2ccccc2)c2ccccc2n1
Ki (Translocator protein): 3.99 nM

CCC(C)N(C)C(=O)c1cc2ccccc2c(-c2ccccc2Cl)n1 (stereo not given) [PK-11195]
inhibition at 100 µM [35]: 40%
Activity (Homo sapiens [32]): Active

CCCCCN(CCCCC)C(=O)c1nc(-c2ccccc2)c2ccccc2n1
Activity (Homo sapiens [2]): inactive

CCN(Cc1ccccc1)C(=O)c1nc(-c2ccccc2F)c2ccccc2n1
Ki (Translocator protein): 0.888 nM

CCOC(=O)c1ccc(CN(CC)C(=O)c2nc(-c3ccccc3)c3ccccc3n2)cc1
Ki (Translocator protein): 3.65 nM

CCN(Cc1ccc(C)cc1)C(=O)c1nc(-c2ccccc2)c2ccccc2n1
Ki (Translocator protein): 2.57 nM

CCC(C)N(C)C(=O)c1nc(-c2ccc(Cl)cc2)c2ccccc2n1 (stereo not given)
Activity (Homo sapiens [2]): inactive

CCN(Cc1ccc([N+](=O)[O-])cc1)C(=O)c1nc(-c2ccccc2)c2ccccc2n1
Ki (Translocator protein): 4.2 nM

CCCCCCN(CCCCCC)C(=O)c1nc(-c2ccccc2)c2ccccc2n1
inhibition (Homo sapiens [10]): Dose-dependent effect
IC50 [11]: 17700 nM
Activity (Homo sapiens [2]): inactive
Activity (Homo sapiens [32]): Active
inhibition (Homo sapiens [34]): Active

N#CC(C#N)=NNc1cccc(Cl)c1
Activity (Homo sapiens [36]): Active

CCN(Cc1ccc(C)cc1)C(=O)c1nc(-c2ccccc2F)c2ccccc2n1
Ki (Translocator protein): 0.6 nM
